In ChEMBL document CHEMBL3632517, “Chemical conjugation of 2-hexadecynoic acid to C5-curcumin enhances its antibacterial activity against multi-drug resistant bacteria” (Bioorg Med Chem Lett, 2015):
Values after ≈ are worked out from the molar mass of the structure shown. Active and inactive are the calls of the source. No cut-off for these calls is given here.

Columns and labels:
Escherichia coli = experiment: Antibacterial activity against Escherichia coli ATCC 25922 after 18 to 24 hrs by spectrophotometric analysis; format: functional, organism-based
Staphylococcus aureus [1] = experiment: Antibacterial activity against methicillin-resistant Staphylococcus aureus CIMRSA4 after 18 to 24 hrs by spectrophotometric analysis; format: functional, organism-based
Staphylococcus aureus [2] = experiment: Antibacterial activity against methicillin-resistant Staphylococcus aureus ATCC 43300 after 18 to 24 hrs by spectrophotometric analysis; format: functional, organism-based
Staphylococcus aureus [3] = experiment: Antibacterial activity against methicillin-resistant Staphylococcus aureus CIMRSA7 after 18 to 24 hrs by spectrophotometric analysis; format: functional, organism-based
Staphylococcus aureus [4] = experiment: Antibacterial activity against methicillin-resistant Staphylococcus aureus CIMRSA3 after 18 to 24 hrs by spectrophotometric analysis; format: functional, organism-based
Staphylococcus aureus [5] = experiment: Antibacterial activity against methicillin-resistant Staphylococcus aureus CIMRSA2 after 18 to 24 hrs by spectrophotometric analysis; format: functional, organism-based
Staphylococcus aureus [6] = experiment: Antibacterial activity against methicillin-resistant Staphylococcus aureus CIMRSA6 after 18 to 24 hrs by spectrophotometric analysis; format: functional, organism-based
Staphylococcus aureus [7] = experiment: Antibacterial activity against methicillin-resistant Staphylococcus aureus CIMRSA1 after 18 to 24 hrs by spectrophotometric analysis; format: functional, organism-based
Staphylococcus aureus [8] = experiment: Antibacterial activity against methicillin-resistant Staphylococcus aureus CIMRSA5 after 18 to 24 hrs by spectrophotometric analysis; format: functional, organism-based
[9] = biological target: DNA gyrase (Staphylococcus aureus) (UniProt P0A0K8+P20831); experiment: (§1) Inhibition of supercoiling activity of Staphylococcus aureus DNA gyrase using relaxed pHOT1 plasmid DNA after 60 mins using ethidium bromide staining by […]electrophoresis analysis; format: protein-complex assay
DNA gyrase (Staphylococcus aureus), sequence (P0A0K8 2-644 limits assumed): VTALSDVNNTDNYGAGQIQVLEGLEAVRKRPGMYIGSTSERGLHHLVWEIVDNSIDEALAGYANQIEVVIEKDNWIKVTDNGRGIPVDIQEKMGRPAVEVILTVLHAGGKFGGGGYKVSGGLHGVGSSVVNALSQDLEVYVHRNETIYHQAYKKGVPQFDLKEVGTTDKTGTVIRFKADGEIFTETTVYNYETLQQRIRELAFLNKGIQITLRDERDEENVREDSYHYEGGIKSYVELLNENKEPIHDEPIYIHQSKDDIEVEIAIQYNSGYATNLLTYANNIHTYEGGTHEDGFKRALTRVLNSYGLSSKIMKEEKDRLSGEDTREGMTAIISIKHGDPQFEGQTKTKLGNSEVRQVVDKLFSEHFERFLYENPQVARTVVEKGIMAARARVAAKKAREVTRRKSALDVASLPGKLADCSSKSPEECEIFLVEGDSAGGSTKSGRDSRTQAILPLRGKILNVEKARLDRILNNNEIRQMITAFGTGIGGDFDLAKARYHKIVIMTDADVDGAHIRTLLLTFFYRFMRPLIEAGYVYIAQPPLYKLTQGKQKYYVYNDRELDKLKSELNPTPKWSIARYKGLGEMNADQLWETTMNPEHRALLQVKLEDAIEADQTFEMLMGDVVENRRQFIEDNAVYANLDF
DNA gyrase (Staphylococcus aureus), sequence (P20831 whole entry partner): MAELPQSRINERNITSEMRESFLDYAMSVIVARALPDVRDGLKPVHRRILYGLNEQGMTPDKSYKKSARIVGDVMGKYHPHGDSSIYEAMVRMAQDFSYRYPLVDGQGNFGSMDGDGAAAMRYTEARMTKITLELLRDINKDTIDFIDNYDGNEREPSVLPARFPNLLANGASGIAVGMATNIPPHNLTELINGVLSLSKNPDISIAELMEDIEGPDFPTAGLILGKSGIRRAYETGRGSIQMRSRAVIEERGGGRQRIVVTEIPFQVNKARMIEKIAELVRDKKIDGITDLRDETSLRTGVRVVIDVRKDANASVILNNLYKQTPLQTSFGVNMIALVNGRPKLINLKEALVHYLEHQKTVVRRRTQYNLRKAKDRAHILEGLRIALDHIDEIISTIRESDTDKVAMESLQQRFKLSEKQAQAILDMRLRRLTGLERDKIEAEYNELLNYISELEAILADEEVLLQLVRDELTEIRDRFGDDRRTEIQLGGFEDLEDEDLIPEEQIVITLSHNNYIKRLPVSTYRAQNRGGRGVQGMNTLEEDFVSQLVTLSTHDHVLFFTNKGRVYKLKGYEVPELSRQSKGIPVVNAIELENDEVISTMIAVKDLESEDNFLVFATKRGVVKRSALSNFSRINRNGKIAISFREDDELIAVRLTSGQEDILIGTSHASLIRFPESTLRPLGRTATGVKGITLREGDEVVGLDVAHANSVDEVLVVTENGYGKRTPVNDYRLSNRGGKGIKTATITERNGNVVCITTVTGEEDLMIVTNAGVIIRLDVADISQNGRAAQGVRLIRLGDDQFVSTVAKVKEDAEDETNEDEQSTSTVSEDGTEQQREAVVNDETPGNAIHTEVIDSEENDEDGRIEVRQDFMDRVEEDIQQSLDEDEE

[10] = Ratio of IC50 for human PBMC to IC50 for African green monkey Vero cells; format: cell-based; details: human PBMC versus Vero cells, read-out: Ratio IC50
[11] = Therapeutic index, ratio of IC50 for human PBMC to IC50 for methicillin-resistant Staphylococcus aureus CIMRSA3; details: read-out: Ratio IC50
Procedure, shortened: (§2)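 Therapeutic index is PBMC cytotoxicity IC50 divided by the antibacterial IC50 against each MRSA strain. PBMCs came from healthy volunteers, and their viability was read by CTG luminescent cell viability assay. Experiments were run in triplicate (N = 3).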

[12] = Therapeutic index, ratio of IC50 for human PBMC to IC50 for methicillin-resistant Staphylococcus aureus CIMRSA7; details: read-out: Ratio IC50; procedure, shortened: as §2
[13] = Therapeutic index, ratio of IC50 for human PBMC to IC50 for methicillin-resistant Staphylococcus aureus CIMRSA6; details: read-out: Ratio IC50; procedure, shortened: as §2
[14] = Therapeutic index, ratio of IC50 for human PBMC to IC50 for methicillin-resistant Staphylococcus aureus CIMRSA1; details: read-out: Ratio IC50; procedure, shortened: as §2
Vero = experiment: Cytotoxicity against African green monkey Vero cells after 3 days by CTG luminescent cell viability assay; format: cell-based; details: Chlorocebus sabaeus, 72 h
[15] = Therapeutic index, ratio of IC50 for human PBMC to IC50 for methicillin-resistant Staphylococcus aureus CIMRSA5; details: read-out: Ratio IC50; procedure, shortened: as §2
[16] = Therapeutic index, ratio of IC50 for human PBMC to IC50 for methicillin-resistant Staphylococcus aureus ATCC 43300; details: read-out: Ratio IC50; procedure, shortened: as §2
[17] = Therapeutic index, ratio of IC50 for human PBMC to IC50 for methicillin-resistant Staphylococcus aureus CIMRSA4; details: read-out: Ratio IC50; procedure, shortened: as §2
PBMC = experiment: Cytotoxicity against human PBMC after 3 days by CTG luminescent cell viability assay; format: cell-based; details: 72 h
[18] = Therapeutic index, ratio of IC50 for human PBMC to IC50 for methicillin-resistant Staphylococcus aureus CIMRSA2; details: read-out: Ratio IC50; procedure, shortened: as §2
DNA gyrase = DNA gyrase (Staphylococcus aureus, UniProt P0A0K8+P20831); experiment: as §1; format: protein-complex assay
DNA gyrase, sequence (P0A0K8 whole entry): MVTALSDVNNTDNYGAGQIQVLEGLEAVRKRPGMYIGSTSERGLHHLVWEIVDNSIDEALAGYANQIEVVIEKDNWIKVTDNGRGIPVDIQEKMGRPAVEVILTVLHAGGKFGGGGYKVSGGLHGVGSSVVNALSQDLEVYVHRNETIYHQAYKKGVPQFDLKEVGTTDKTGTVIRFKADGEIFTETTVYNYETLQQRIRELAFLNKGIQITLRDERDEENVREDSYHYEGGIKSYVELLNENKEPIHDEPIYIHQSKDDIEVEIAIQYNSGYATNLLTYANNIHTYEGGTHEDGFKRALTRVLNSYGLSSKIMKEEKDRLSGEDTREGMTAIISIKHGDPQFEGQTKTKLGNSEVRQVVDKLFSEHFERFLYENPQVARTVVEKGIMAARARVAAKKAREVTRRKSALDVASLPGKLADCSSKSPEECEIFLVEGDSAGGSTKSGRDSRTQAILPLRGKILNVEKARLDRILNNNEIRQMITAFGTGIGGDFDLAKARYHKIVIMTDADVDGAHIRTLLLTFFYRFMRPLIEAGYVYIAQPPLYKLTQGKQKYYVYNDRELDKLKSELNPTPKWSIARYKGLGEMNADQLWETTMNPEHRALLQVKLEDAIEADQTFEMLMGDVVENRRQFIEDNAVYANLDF
DNA gyrase, sequence (P20831 whole entry): as the sequence (P20831 whole entry partner) above

SMILES	IC50 (Escherichia coli) [µg/mL]	IC50 (Staphylococcus aureus [1]) [µg/mL]	IC50 (Staphylococcus aureus [2]) [µg/mL]	IC50 (Staphylococcus aureus [3]) [µg/mL]	IC50 (Staphylococcus aureus [4]) [µg/mL]	IC50 (Staphylococcus aureus [5]) [µg/mL]	IC50 (Staphylococcus aureus [6]) [µg/mL]	IC50 (Staphylococcus aureus [7]) [µg/mL]	IC50 (Staphylococcus aureus [8]) [µg/mL]	inhibition [9]	MIC (Staphylococcus aureus [1]) [µg/mL]	MIC (Staphylococcus aureus [2]) [µg/mL]	MIC (Staphylococcus aureus [3]) [µg/mL]	MIC (Staphylococcus aureus [4]) [µg/mL]	MIC (Staphylococcus aureus [5]) [µg/mL]	MIC (Staphylococcus aureus [7]) [µg/mL]	MIC (Staphylococcus aureus [8]) [µg/mL]	selectivity ratio [11]	selectivity ratio [12]	selectivity ratio [13]	also measured
CCCCCCCCCCCCCCCC(=O)Oc1ccc(/C=C/C(=O)/C=C/c2ccc(OC(=O)CCCCCCCCCCCCCCC)c(OC)c2)cc1OC	> 1000	> 1000	> 1000	> 1000	> 1000	> 1000	> 1000	> 1000	> 1000	inactive											
COc1cccc(OC)c1C(=O)N[C@@H]1C(=O)N2[C@@H]1SC(C)(C)[C@@H]2C(=O)O [METHICILLIN]	> 1000	11.8 (≈ 31 µM)	0.98 (≈ 2.58 µM)	1.3 (≈ 3.42 µM)	2.2 (≈ 5.78 µM)	11.8 (≈ 31 µM)	1.2 (≈ 3.15 µM)	2.2 (≈ 5.78 µM)	1.9 (≈ 4.99 µM)		31.3 (≈ 82.3 µM)	1.95 (≈ 5.13 µM)	3.9 (≈ 10.3 µM)	3.9 (≈ 10.3 µM)	31.3 (≈ 82.3 µM)	7.8 (≈ 20.5 µM)	3.9 (≈ 10.3 µM)				
COc1cc(/C=C/C(=O)/C=C/c2ccc(O)c(OC)c2)ccc1O	> 1000	185 (≈ 567 µM)	111 (≈ 341 µM)	303 (≈ 929 µM)	124 (≈ 379 µM)	133 (≈ 409 µM)	195 (≈ 597 µM)	141 (≈ 432 µM)	202 (≈ 620 µM)	inactive	500 (≈ 1530 µM)	250 (≈ 766 µM)	500 (≈ 1530 µM)	250 (≈ 766 µM)	250 (≈ 766 µM)	250 (≈ 766 µM)	500 (≈ 1530 µM)	0.4	0.2	0.2	selectivity ratio [10]: 8.2; selectivity ratio [14]: 0.3; IC50 (Vero): 5.7 µg/mL (≈ 17.5 µM); selectivity ratio [15]: 0.2; selectivity ratio [16]: 0.4; selectivity ratio [17]: 0.3; MIC (Staphylococcus aureus [6]): 500 µg/mL (≈ 1530 µM); IC50 (PBMC): 46.9 µg/mL (≈ 144 µM); selectivity ratio [18]: 0.4
CCCCCCCCCCCCCCCC(=O)O [PALMITIC ACID]	> 1000	> 1000	> 1000	> 1000	> 1000	> 1000	> 1000	> 1000	> 1000												
CCCCCCCCCCCCCC#CC(=O)Oc1ccc(/C=C/C(=O)/C=C/c2ccc(OC(=O)C#CCCCCCCCCCCCCC)c(OC)c2)cc1OC	> 1000	24.9 (≈ 31.3 µM)	39.5 (≈ 49.7 µM)	34.2 (≈ 43 µM)	34.2 (≈ 43 µM)	34.9 (≈ 43.9 µM)	38.9 (≈ 48.9 µM)	30.3 (≈ 38.1 µM)	25.4 (≈ 31.9 µM)		31.3 (≈ 39.4 µM)	62.5 (≈ 78.6 µM)	62.5 (≈ 78.6 µM)	62.5 (≈ 78.6 µM)	62.5 (≈ 78.6 µM)	62.5 (≈ 78.6 µM)	31.3 (≈ 39.4 µM)	7.2	7.2	6.3	selectivity ratio [14]: 8.1; IC50 (Vero): > 100 µg/mL; selectivity ratio [15]: 9.7; selectivity ratio [16]: 6.2; selectivity ratio [17]: 9.9; MIC (Staphylococcus aureus [6]): 62.5 µg/mL (≈ 78.6 µM); IC50 (PBMC): 247 µg/mL (≈ 310 µM); selectivity ratio [18]: 7.1; IC50 (DNA gyrase): 126 µM
